Experiments:
HT-29 = test: Cytotoxicity against human HT29 cells after 48 hrs by sulforhodamine B assay; assay type: functional; conditions: HT-29, 48 h
A549 [1] = test: Cytotoxicity against human A549 cells after 48 hrs by sulforhodamine B assay; assay type: functional; conditions: A549, 48 h
HL-60 = test: Cytotoxicity against human HL60 cells after 48 hrs by sulforhodamine B assay; assay type: functional; conditions: HL-60, 48 h
MCF7 [2] = test: Cytotoxicity against human MCF7 cells after 48 hrs by sulforhodamine B assay; assay type: functional; conditions: MCF7, 48 h
SF-295 [3] = test: Cytotoxicity against human SF295 cells after 48 hrs by sulforhodamine B assay; assay type: functional; conditions: SF-295, 48 h
DU-145 [4] = test: Cytotoxicity against human DU145 cells after 48 hrs by sulforhodamine B assay; assay type: functional; conditions: DU-145, 48 h
A498 = test: Cytotoxicity against human A498 cells after 48 hrs by sulforhodamine B assay; assay type: functional; conditions: A498, 48 h
OVCAR-3 [5] = test: Cytotoxicity against human OVCAR3 cells after 48 hrs by sulforhodamine B assay; assay type: functional; conditions: OVCAR-3, 48 h
COLO 205 [6] = test: Cytotoxicity against human COLO205 cells after 48 hrs by sulforhodamine B assay; assay type: functional; conditions: COLO 205, 48 h
NCI-H460 [7] = test: Cytotoxicity against human NCI-H460 cells after 48 hrs by sulforhodamine B assay; assay type: functional; conditions: NCI-H460, 48 h
[8] = Inhibition of bovine brain tubulin polymerization after 30 mins by turbidimetry analysis; design: species or system Bos taurus
Outline: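 Lyophilized bovine brain tubulin (97%) reconstituted to 5 mg/mL in 80 mM PIPES pH 6.9, 2 mM MgCl₂, 0.5 mM EGTA, 1.0 mM GTP and 5% glycerol. Compound in DMSO was added to this solution in a quartz cuvette at 0 °C. Assembly was followed as the rise in absorbance at 340 nm at 37 °C. IC₅₀ is the molar concentration halving the extent of assembly after 30 min.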

[9] = Solubility in water; assay type: physicochemical; conditions: buffer
MDA-MB-468 = test: Cytotoxicity against human MDA-MB-468 cells assessed as growth inhibition at 10^-5 M after 48 hrs by sulforhodamine B assay; assay type: functional; conditions: MDA-MB-468, 48 h, read-out: GI
Hs-578T = test: Cytotoxicity against human HS578T cells assessed as growth inhibition at 10^-5 M after 48 hrs by sulforhodamine B assay; assay type: functional; conditions: read-out: GI
MDA-MB-231 = test: Cytotoxicity against human MDA-MB-231/ATCC cells assessed as growth inhibition at 10^-5 M after 48 hrs by sulforhodamine B assay; assay type: functional; conditions: MDA-MB-231, 48 h, read-out: GI
MCF7 [10] = test: Cytotoxicity against human MCF7 cells assessed as growth inhibition at 10^-5 M after 48 hrs by sulforhodamine B assay; assay type: functional; conditions: MCF7, 48 h, read-out: GI
SF-539 = test: Cytotoxicity against human SF539 cells assessed as growth inhibition at 10^-5 M after 48 hrs by sulforhodamine B assay; assay type: functional; conditions: SF-539, 48 h, read-out: GI
SF-295 [11] = test: Cytotoxicity against human SF295 cells assessed as growth inhibition at 10^-5 M after 48 hrs by sulforhodamine B assay; assay type: functional; conditions: SF-295, 48 h, read-out: GI
SF-268 = test: Cytotoxicity against human SF268 cells assessed as growth inhibition at 10^-5 M after 48 hrs by sulforhodamine B assay; assay type: functional; conditions: SF-268, 48 h, read-out: GI
DU-145 [12] = test: Cytotoxicity against human DU145 cells assessed as growth inhibition at 10^-5 M after 48 hrs by sulforhodamine B assay; assay type: functional; conditions: DU-145, 48 h, read-out: GI
UO-31 = test: Cytotoxicity against human UO31 cells assessed as growth inhibition at 10^-5 M after 48 hrs by sulforhodamine B assay; assay type: functional; conditions: UO-31, 48 h, read-out: GI
SN12C = test: Cytotoxicity against human SN12C cells assessed as growth inhibition at 10^-5 M after 48 hrs by sulforhodamine B assay; assay type: functional; conditions: read-out: GI
RXF 393 = test: Cytotoxicity against human RXF393 cells assessed as growth inhibition at 10^-5 M after 48 hrs by sulforhodamine B assay; assay type: functional; conditions: RXF 393, 48 h, read-out: GI
CAKI-1 = test: Cytotoxicity against human Caki1 cells assessed as growth inhibition at 10^-5 M after 48 hrs by sulforhodamine B assay; assay type: functional; conditions: CAKI-1, 48 h, read-out: GI
SK-OV-3 = test: Cytotoxicity against human SKOV3 cells assessed as growth inhibition at 10^-5 M after 48 hrs by sulforhodamine B assay; assay type: functional; conditions: SK-OV-3, 48 h, read-out: GI
NCI/ADR-RES = test: Cytotoxicity against human NCI/ADR-RES cells assessed as growth inhibition at 10^-5 M after 48 hrs by sulforhodamine B assay; assay type: functional; conditions: read-out: GI
OVCAR-5 = test: Cytotoxicity against human OVCAR5 cells assessed as growth inhibition at 10^-5 M after 48 hrs by sulforhodamine B assay; assay type: functional; conditions: OVCAR-5, 48 h, read-out: GI
OVCAR-4 = test: Cytotoxicity against human OVCAR4 cells assessed as growth inhibition at 10^-5 M after 48 hrs by sulforhodamine B assay; assay type: functional; conditions: OVCAR-4, 48 h, read-out: GI
OVCAR-3 [13] = test: Cytotoxicity against human OVCAR3 cells assessed as growth inhibition at 10^-5 M after 48 hrs by sulforhodamine B assay; assay type: functional; conditions: OVCAR-3, 48 h, read-out: GI
UACC-62 = test: Cytotoxicity against human UACC62 cells assessed as growth inhibition at 10^-5 M after 48 hrs by sulforhodamine B assay; assay type: functional; conditions: UACC-62, 48 h, read-out: GI
SK-MEL-28 = test: Cytotoxicity against human SK-MEL-28 cells assessed as growth inhibition at 10^-5 M after 48 hrs by sulforhodamine B assay; assay type: functional; conditions: SK-MEL-28, 48 h, read-out: GI
SK-MEL-2 = test: Cytotoxicity against human SK-MEL-2 cells assessed as growth inhibition at 10^-5 M after 48 hrs by sulforhodamine B assay; assay type: functional; conditions: SK-MEL-2, 48 h, read-out: GI
MDA-MB-435 = test: Cytotoxicity against human MDA-MB-435 cells assessed as growth inhibition at 10^-5 M after 48 hrs by sulforhodamine B assay; assay type: functional; conditions: MDA-MB-435, 48 h, read-out: GI
M14 = test: Cytotoxicity against human M14 cells assessed as growth inhibition at 10^-5 M after 48 hrs by sulforhodamine B assay; assay type: functional; conditions: M14, 48 h, read-out: GI
KM12 = test: Cytotoxicity against human KM12 cells assessed as growth inhibition at 10^-5 M after 48 hrs by sulforhodamine B assay; assay type: functional; conditions: KM12, 48 h, read-out: GI
HCT-15 = test: Cytotoxicity against human HCT15 cells assessed as growth inhibition at 10^-5 M after 48 hrs by sulforhodamine B assay; assay type: functional; conditions: HCT-15, 48 h, read-out: GI
HCT-116 = test: Cytotoxicity against human HCT116 cells assessed as growth inhibition at 10^-5 M after 48 hrs by sulforhodamine B assay; assay type: functional; conditions: HCT-116, 48 h, read-out: GI
HCC 2998 = test: Cytotoxicity against human HCC2998 cells assessed as growth inhibition at 10^-5 M after 48 hrs by sulforhodamine B assay; assay type: functional; conditions: HCC 2998, 48 h, read-out: GI
COLO 205 [14] = test: Cytotoxicity against human COLO205 cells assessed as growth inhibition at 10^-5 M after 48 hrs by sulforhodamine B assay; assay type: functional; conditions: COLO 205, 48 h, read-out: GI
NCI-H522 = test: Cytotoxicity against human NCI-H522 cells assessed as growth inhibition at 10^-5 M after 48 hrs by sulforhodamine B assay; assay type: functional; conditions: NCI-H522, 48 h, read-out: GI
NCI-H460 [15] = test: Cytotoxicity against human NCI-H460 cells assessed as growth inhibition at 10^-5 M after 48 hrs by sulforhodamine B assay; assay type: functional; conditions: NCI-H460, 48 h, read-out: GI
NCI-H322M = test: Cytotoxicity against human NCI-H322M cells assessed as growth inhibition at 10^-5 M after 48 hrs by sulforhodamine B assay; assay type: functional; conditions: read-out: GI
EKVX = test: Cytotoxicity against human EKVX cells assessed as growth inhibition at 10^-5 M after 48 hrs by sulforhodamine B assay; assay type: functional; conditions: read-out: GI
A549 [16] = test: Cytotoxicity against human A549/ATCC cells assessed as growth inhibition at 10^-5 M after 48 hrs by sulforhodamine B assay; assay type: functional; conditions: A549, 48 h, read-out: GI
K562 = test: Cytotoxicity against human K562 cells assessed as growth inhibition at 10^-5 M after 48 hrs by sulforhodamine B assay; assay type: functional; conditions: K562, 48 h, read-out: GI
HL-60(TB) = test: Cytotoxicity against human HL-60(TB) cells assessed as growth inhibition at 10^-5 M after 48 hrs by sulforhodamine B assay; assay type: functional; conditions: HL-60, 48 h, read-out: GI
CCRF-CEM = test: Cytotoxicity against human CCRF-CEM cells assessed as growth inhibition at 10^-5 M after 48 hrs by sulforhodamine B assay; assay type: functional; conditions: read-out: GI

With COc1ccc(C(=O)c2cc(OC)c(OC)c(OC)c2)cc1O [PHENSTATIN] as the compound, how does the GI50 (HT-29) read?
The GI50 was 1800 nM.

What about the GI50 (A549 [1]) of the same compound?
Its GI50 is 290 nM.

What about the GI50 (HL-60) of the same compound?
Its GI50 is 31 nM.

And the GI50 (MCF7 [2])?
The GI50 was 34 nM.

And the GI50 (SF-295 [3])?
Its GI50 is 52 nM.

What about the GI50 (DU-145 [4]) of the same compound?
Its GI50 is 34 nM.

What about the GI50 (A498) of the same compound?
Its GI50 is 380 nM.

What about the GI50 (OVCAR-3 [5]) of the same compound?
Its GI50 is 2.3 nM.

What about the GI50 (COLO 205 [6]) of the same compound?
The GI50 was 4860 nM.

What about the GI50 (NCI-H460 [7]) of the same compound?
The GI50 was 5.7 nM.

What about the IC50 [8] of the same compound?
Its IC50 is 15000 nM.

What about the solubility [9] of the same compound?
The solubility was “soluble”.

With COc1ccc(C(=O)c2cc(OC)c(OC)c(OC)c2)cc1OP(=O)([O-])[O-].[Na+].[Na+] as the compound, how does the solubility [9] read?
Its solubility is “soluble”.

What does the source list for COc1cc2c(c(O)c1OC)C(=O)c1cc(OC)c(OC)c(OC)c1C2=O?
inhibition of growth at 10 µM (MDA-MB-468): 22.4%; inhibition of growth at 10 µM (Hs-578T): 16.9%; inhibition of growth at 10 µM (MDA-MB-231): 21.3%; inhibition of growth at 10 µM (MCF7 [10]): 26.7%; inhibition of growth at 10 µM (SF-539): 16.2%; inhibition of growth at 10 µM (SF-295 [11]): 37.9%; inhibition of growth at 10 µM (SF-268): 22.2%; inhibition of growth at 10 µM (DU-145 [12]): 7.83%; inhibition of growth at 10 µM (UO-31): 0%; inhibition of growth at 10 µM (SN12C): 8.73%; inhibition of growth at 10 µM (RXF 393): 2.66%; inhibition of growth at 10 µM (CAKI-1): 7.07%; inhibition of growth at 10 µM (SK-OV-3): 9.78%; inhibition of growth at 10 µM (NCI/ADR-RES): 20.3%; inhibition of growth at 10 µM (OVCAR-5): 7.52%; inhibition of growth at 10 µM (OVCAR-4): 60.2%; inhibition of growth at 10 µM (OVCAR-3 [13]): 0%; inhibition of growth at 10 µM (UACC-62): 6.13%; inhibition of growth at 10 µM (SK-MEL-28): 15%; inhibition of growth at 10 µM (SK-MEL-2): 0%; inhibition of growth at 10 µM (MDA-MB-435): 16.9%; inhibition of growth at 10 µM (M14): 0%; inhibition of growth at 10 µM (KM12): 0%; inhibition of growth at 10 µM (HCT-15): 0%; inhibition of growth at 10 µM (HCT-116): 11.8%; inhibition of growth at 10 µM (HCC 2998): 0%; inhibition of growth at 10 µM (COLO 205 [14]): 0%; inhibition of growth at 10 µM (NCI-H522): 29.5%; inhibition of growth at 10 µM (NCI-H460 [15]): 9.33%; inhibition of growth at 10 µM (NCI-H322M): 0%; inhibition of growth at 10 µM (EKVX): 13.5%; inhibition of growth at 10 µM (A549 [16]): 26.1%; inhibition of growth at 10 µM (K562): 0%; inhibition of growth at 10 µM (HL-60(TB)): 6.14%; inhibition of growth at 10 µM (CCRF-CEM): 0%; IC50 [8]: > 100000 nM

Reference: ChEMBL document CHEMBL1833921, “Synthesis and biological evaluation of phenstatin metabolites” (Bioorg Med Chem, 2011)
